Source: PubChem BioAssay (several laboratories)
A selection: hits, their analogues and other compounds. The true share with any hit is near 2%.
Apaf1 inhib – human Apaf-1 inhibition; O14727; reconstituted apoptosome caspase-3 activity, DEVD-Rh110 fluorescence; inhibition, % at 20 µM; actives 0.71% (n = 330,000); AID 489030; active means inhibition of at least 40% at 20 µM
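System – cell-free apoptosome with Apaf-1, procaspase-3 and caspase-9 · Buffer or medium – pH 7.5 Hepes buffer with CHAPS, BSA, DTT · Also added – cytochrome c with DEVD-Rh110 · Times – 30 min compound preincubation, 50 min activation, room temperature · Technique – Rh110 fluorescence intensity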
PAD4 FP inh – inhibitors of human PAD4; Q9UM07; inhibition, % at 6.36 µM; actives 0.41% (n = 330,000); recombinant PAD4, RCA probe fluorescence polarization;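 active means percent inhibition above a cutoff equal to the mean of all tested compounds plus 3 SD, cut at about 15% in these data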
GSTO1 inh – GSTO1 inhibition, counter-screen for RBBP9 inhibitors; P78417; recombinant GSTO1, activity-based probe fluorescence polarization; inhibition, % at 5.96 µM; actives 1.1% (n = 300,000);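 active means inhibition above the campaign mean inhibition plus 3 SD, cut at about 35% in these data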
UCH37 inh – inhibitors of human deubiquitinating enzyme UCH37; purified proteasome/UCH37, Ub-AMC cleavage fluorescence; Q9Y5K5; actives 0.33% (n = 330,000); inhibition, % (test concentration not listed);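 active means mean inhibition over replicate wells above about 20%, limit read from the data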
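Material: Human UCH37 enzyme supplied as purified proteasome complex | Schedule: 30 min compound-proteasome preincubation then 25 min substrate reaction, room temperature | Detection: AMC fluorescence from Ub-AMC cleavage, excitation 355 nm, emission 460 nm | Benchmarks: Wells without proteasome as full block, compound-free enzyme plus substrate as uninhibited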
PP5 primary – blocks human protein phosphatase 5 activity; inhibition, % at 6.7 µM; purified PP5c, OMFP substrate fluorescence; P53041; actives 0.18% (n = 320,000); AID 1987;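 active means inhibition above the campaign's mean inhibition across all tested compounds plus 3 SD, cut at about 9.5% in these data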
Target sequence (P53041 whole entry, looked up): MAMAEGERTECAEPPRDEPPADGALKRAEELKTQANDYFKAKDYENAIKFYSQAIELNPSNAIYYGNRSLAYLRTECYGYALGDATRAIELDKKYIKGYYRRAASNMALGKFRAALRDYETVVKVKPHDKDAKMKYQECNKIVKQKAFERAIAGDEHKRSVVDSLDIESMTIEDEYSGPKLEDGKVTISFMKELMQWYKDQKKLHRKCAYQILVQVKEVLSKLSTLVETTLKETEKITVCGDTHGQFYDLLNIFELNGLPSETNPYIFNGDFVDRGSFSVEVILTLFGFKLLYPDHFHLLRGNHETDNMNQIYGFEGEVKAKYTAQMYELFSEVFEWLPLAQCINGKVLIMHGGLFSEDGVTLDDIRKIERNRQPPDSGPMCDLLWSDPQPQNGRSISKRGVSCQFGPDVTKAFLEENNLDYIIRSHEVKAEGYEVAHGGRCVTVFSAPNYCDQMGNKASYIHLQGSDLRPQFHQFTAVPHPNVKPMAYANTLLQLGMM
Fh CTSL1 inh – cathepsin L1 inhibition, PFM18AAP counter-screen. inhibition, % at 5.96 µM. AID 1906. recombinant F. hepatica cathepsin L1, Z-Leu-Arg-MCA fluorescence. actives 0.49% (n = 300,000);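 active means inhibition above the mean of all tested compounds plus 3 SD, set per screening campaign, cut at about 17% in these data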
Apaf-1 inh conf2 – Apaf-1 inhibition, single-dose confirmed | inhibition, % at 20 µM | shares compounds with Apaf1 inhib | reconstituted apoptosome, caspase-3 DEVD-Rh110 fluorescence | actives 25% (n = 1,800);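 active means mean inhibition of at least 40% at 20 µM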
Rh110 quench – interferes with Rh110 fluorescence, flagging false Apaf-1 inhibitors. shares compounds with Apaf1 inhib. Rh110 fluorescence interference, quenched caspase reaction. activation (fluorescence interference), % at 20 µM. 1,800 tested, under 10 active;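 active means signal rise of 40% or more at 20 µM, treated as a fluorescence artifact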
Each line names hits and unclear results; the compound was inactive in the other large screens (follow-up assays come after a bar, where shown).

OC1CC2CCC(C1)N2CCCN1c2ccccc2Sc2ccc(Cl)cc21 (configuration not stated)	none (no result: Apaf1 inhib, PAD4 FP inh, GSTO1 inh, PP5 primary, Fh CTSL1 inh)
CCCCNC(=O)C(C)N(CCN(C)C)C(=O)CCCN1C(=O)NC(c2ccc([N+](=O)[O-])cc2)C(C(=O)OCc2ccccc2)=C1C (configuration not stated)	Apaf1 inhib 45.3 (no result: GSTO1 inh, PP5 primary, Fh CTSL1 inh) | Apaf-1 inh conf2 inactive | Rh110 quench inactive
COc1ccc(C2CC(=O)Oc3c(C(CCN4CCCC(C)C4)c4ccc(N(C)C)cc4)c(OC)cc(OC)c32)cc1 (configuration not stated)	Apaf1 inhib 49 | Apaf-1 inh conf2 inactive | Rh110 quench inactive
Nc1c(C(=O)NCc2ccccc2)c2nc3ccccc3nc2n1CCCN1CCOCC1	Apaf1 inhib 49 | Apaf-1 inh conf2 inactive | Rh110 quench inactive
O=C(Cc1ccccc1)NN=Cc1cc(Br)cc(Cl)c1O	none (no result: Apaf1 inhib, PAD4 FP inh, GSTO1 inh, PP5 primary, Fh CTSL1 inh)
Cc1cccc2c1NC(=O)C2=O	none (no result: Apaf1 inhib, PAD4 FP inh, GSTO1 inh, PP5 primary, Fh CTSL1 inh)
NC1=NC[C@@H](Cc2ccc(O)cc2)N1CCCCC1CCCCC1	Apaf1 inhib 50.9 | Apaf-1 inh conf2 inactive | Rh110 quench inactive
Cc1ccc(C(=O)NNC(=S)NC(=O)c2ccco2)cc1	none
Cc1cccc(C)c1N1C(=O)[C@@H]2C(c3ccccc3Cl)=NO[C@@H]2C1=O	none
O=C(CSc1nnc(-c2ccc(Cl)cc2)n1-c1ccc(Cl)cc1)NN=Cc1ccccc1C(=O)O	none (no result: Apaf1 inhib, PAD4 FP inh, GSTO1 inh, PP5 primary, Fh CTSL1 inh)
C/C=C(\C)C(=O)NCCN1C2=NC[C@@H](Cc3ccccc3)N2C[C@@H]1Cc1ccc(OC)cc1	Apaf1 inhib 40.1 | Apaf-1 inh conf2 inactive | Rh110 quench inactive
Cc1cc(C)c2sc(N(CCCN(C)C)C(=O)c3ccc(S(=O)(=O)N(C)C4CCCCC4)cc3)nc2c1	Apaf1 inhib 40 | Apaf-1 inh conf2 inactive | Rh110 quench inactive
COc1cc(OC)c2c(-c3ccccc3)cc(=O)oc2c1C(CCN1CCOCC1)c1ccc2c(c1)OCO2 (configuration not stated)	Apaf1 inhib 42 (no result: GSTO1 inh, PP5 primary, Fh CTSL1 inh) | Apaf-1 inh conf2 inactive | Rh110 quench inactive
COc1ccc(-c2cc3c(nn2)-c2ccccc2C3=O)cc1	Apaf1 inhib 77.3 | Apaf-1 inh conf2 inactive | Rh110 quench inactive
COc1ccc(C[C@H]2CN3C(=NC[C@@H]3C(C)C)N2CCNC(=O)c2ccc(C)c(Br)c2)cc1	Apaf1 inhib 46.6 | Apaf-1 inh conf2 inactive | Rh110 quench inactive
COc1cc2nc(N(CCCN(C)C)C(=O)c3ccc(S(=O)(=O)N(C)C4CCCCC4)cc3)sc2cc1OC	none
COc1ccc(C2NN=C(c3c[nH]c4ccccc34)C2O)cc1 (configuration not stated)	none (no result: UCH37 inh)
C=CCON=C(C)c1ccc(Oc2cnccn2)cc1	none (no result: Apaf1 inhib, PAD4 FP inh, GSTO1 inh, PP5 primary, Fh CTSL1 inh)
CCSc1ccc2c(c1)N(CCCN1CCN(C)CC1)c1ccccc1S2	Apaf1 inhib 56.8 | Apaf-1 inh conf2 inactive | Rh110 quench inactive
COc1ccc(S(=O)(=O)NN=C(C)c2ccc(Cl)cc2)cc1	none (no result: Apaf1 inhib, PAD4 FP inh, GSTO1 inh, PP5 primary, Fh CTSL1 inh)
Cc1cccc2c1-c1sc(C(=O)Nc3nccs3)cc1CO2	none
COc1ccc(-n2c(N)c(C(=O)NCC3CCCO3)c3nc4ccccc4nc32)c(OC)c1 (configuration not stated)	Apaf1 inhib 65.8 | Apaf-1 inh conf2 inactive | Rh110 quench inactive
CCN(CC)C(=O)c1sc(NC(=O)Cc2cccs2)c(C#N)c1C	none
CCCCC(=O)NNC(=O)c1c(O)c2ccccc2[nH]c1=O	none
Nc1ccc2nc(-c3cccc(-c4nc5ccc(N)cc5[nH]4)n3)[nH]c2c1	Apaf1 inhib 40.2 | Apaf-1 inh conf2 inactive | Rh110 quench inactive
Cc1nn(Cc2ccccc2Cl)c(C)c1NC(=O)C1C2CCC(O2)C1C(=O)O (configuration not stated)	none (no result: Apaf1 inhib, PAD4 FP inh, GSTO1 inh, PP5 primary, Fh CTSL1 inh)
OCCN1CCN(CC/C=C2/c3ccccc3Sc3ccc(C(F)(F)F)cc32)CC1	Apaf1 inhib 58.5 | Apaf-1 inh conf2 inactive | Rh110 quench inactive
